NSD2 HMT inh: NSD2 (human) methyltransferase inhibition; O96028; NSD2 peptide methylation, AlphaScreen, 120 min; inhibition, % at 12.5 µM; hit rate 0.54% among 310,000; in the data active means inhibition above about 50%
Target sequence (O96028 whole entry, looked up): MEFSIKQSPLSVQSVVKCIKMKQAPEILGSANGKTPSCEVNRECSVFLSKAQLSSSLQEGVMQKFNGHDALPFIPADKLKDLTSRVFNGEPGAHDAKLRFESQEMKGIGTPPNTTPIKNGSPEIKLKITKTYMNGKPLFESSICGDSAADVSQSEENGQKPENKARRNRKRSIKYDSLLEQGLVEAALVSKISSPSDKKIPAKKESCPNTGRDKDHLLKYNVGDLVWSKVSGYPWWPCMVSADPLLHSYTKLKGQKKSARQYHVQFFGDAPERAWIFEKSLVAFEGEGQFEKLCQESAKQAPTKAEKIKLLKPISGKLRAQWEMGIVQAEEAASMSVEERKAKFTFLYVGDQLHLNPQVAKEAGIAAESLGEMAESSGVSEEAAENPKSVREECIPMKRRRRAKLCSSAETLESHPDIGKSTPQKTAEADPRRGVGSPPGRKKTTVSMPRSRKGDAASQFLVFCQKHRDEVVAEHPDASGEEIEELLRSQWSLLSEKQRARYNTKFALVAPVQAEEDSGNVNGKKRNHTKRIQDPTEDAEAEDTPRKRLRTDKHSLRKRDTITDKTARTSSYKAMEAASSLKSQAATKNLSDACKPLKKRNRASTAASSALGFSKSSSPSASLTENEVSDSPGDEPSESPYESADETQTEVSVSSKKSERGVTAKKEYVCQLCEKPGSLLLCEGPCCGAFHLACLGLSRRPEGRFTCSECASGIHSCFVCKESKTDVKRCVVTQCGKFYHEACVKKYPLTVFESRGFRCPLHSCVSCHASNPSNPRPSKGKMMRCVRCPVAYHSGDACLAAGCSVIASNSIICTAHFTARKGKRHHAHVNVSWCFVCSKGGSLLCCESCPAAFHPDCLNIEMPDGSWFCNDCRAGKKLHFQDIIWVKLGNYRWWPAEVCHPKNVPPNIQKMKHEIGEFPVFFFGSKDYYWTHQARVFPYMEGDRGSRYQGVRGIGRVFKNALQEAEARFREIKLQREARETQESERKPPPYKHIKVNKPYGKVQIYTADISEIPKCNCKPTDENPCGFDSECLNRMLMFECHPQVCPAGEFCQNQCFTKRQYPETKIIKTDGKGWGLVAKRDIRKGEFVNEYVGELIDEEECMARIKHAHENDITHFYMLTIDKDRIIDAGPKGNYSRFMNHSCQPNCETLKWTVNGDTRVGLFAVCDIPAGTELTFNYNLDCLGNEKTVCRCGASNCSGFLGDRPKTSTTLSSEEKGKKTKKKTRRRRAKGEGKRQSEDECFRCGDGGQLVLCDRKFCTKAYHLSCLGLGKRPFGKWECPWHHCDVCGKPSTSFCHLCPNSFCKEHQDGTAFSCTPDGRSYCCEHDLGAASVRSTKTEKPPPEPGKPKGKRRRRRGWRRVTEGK
Casp6 inh: blocks human caspase-6 cleavage activity; purified caspase-6, Z-VEID-R110 cleavage fluorescence; inhibition, % at 12.5 µM; hit rate 0.53% among 350,000;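 active means mean inhibition across replicates at least about 35%, with every replicate also reaching that limit, limit read from the data; inconclusive means only one of the two criteria met; inactive means neither criterion met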;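 further: 0% = median of neutral control wells and 100% = no fluorescence left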
Wnt act: activates Wnt/beta-catenin signaling in a reporter cell assay. hit rate 1.2% among 300,000. activation, % at 9.35 µM. activator, plate reader; in the data active means activation above about 30%, passing the limit was not always enough; inconclusive means no clear call, values can overlap the other calls;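 further: 0% = neutral control wells and 100% = positive control wells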
Xi reactivation: reactivates the inactive X chromosome in mouse fibroblasts; XiGFP mouse fibroblasts, % GFP-positive cells imaging, 3 d; cells co-treated with 5-aza-dC sensitizer; scaled so ellipticine positive control = 100%; activation, % at 7.58 µM; hit rate 0.055% among 360,000; AID 743238;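 active means mean normalized replicate activation at least 10% and every replicate at or above 10%; inconclusive means only one of the two criteria met; inactive means mean below 10% and not all replicates reach 10%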;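 further: 0% = median of on-plate neutral control wells and 100% = ellipticine 6 µM median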
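System: 68-5-11 XiGFP fibroblast line | Buffer or medium: DMEM containing 5-aza-dC | Compound: Single point | Times: Compounds 3 days, fix/stain 15 min at room temperature | Benchmarks: Positive control ellipticine, 6 µM final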
esBAF inh: blocks esBAF chromatin remodeling in mouse ES cells; Bmi1-luciferase knock-in reporter, 24 h; 100% = twice the neutral-well signal; reporter increase, % at 12.5 µM; hit rate 2% among 350,000; AID 602393; in the data active means activation above about 40%; inconclusive means no clear call, values can overlap the other calls;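 further: 0% = median of the plate's neutral control wells and 100% = double that signal; a rise in the Bmi1 reporter signal indicates esBAF inhibition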
MITF act: activators of MITF-driven TRPM1 promoter activity in SK-MEL-5 cells; hit rate 0.75% among 300,000; SK-MEL-5 TRPM1-promoter luciferase, 24 h; % of positive control, neutral wells = 0; activation, % at 12.5 µM;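 active means mean activation of at least 80% with every replicate also reaching 80%; inconclusive means mean reaches 80% but some replicate falls short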;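 further: 0% = neutral control wells and 100% = parthenolide positive control wells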
Numbers without * were called inactive; u = inconclusive; x = no result given. This is a sample that favours compounds with a hit; in the whole collection about 3% have one here.

SMILES | NSD2 HMT inh | Casp6 inh | Wnt act | Xi reactivation | esBAF inh | MITF act
Cc1ccccc1C(=O)O/N=C(\N)c1ccccc1 | -1 | 5 | 27 | 0 | 41 | -12
Cn1c(SCC(=O)c2ccccc2)nnc1-c1ccncc1 | -6 | 1 | 4 | 0 | -3 | 6
O=C(Nc1ccc(N2CCCC2)cc1)c1ccccc1F | -4 | x | x | x | 42* | 61
O=C(NCCOc1ccccc1F)C1CC(=O)N(Cc2ccccc2)C1 (stereo not drawn) | -1 | 0 | 34* | 0 | -12 | 1
COc1ccc(C2CC(=O)c3c(O)cc(O)cc3O2)cc1O (stereo not drawn) | x | 6 | 17 | x | 52* | 57
Cc1[nH][nH]c(=O)c1C(c1ccc(-c2cccc(Cl)c2)o1)c1c(C)[nH][nH]c1=O | x | x | x | x | -4 | -7
CCOC(=O)c1ccc(OS(=O)(=O)c2ccccc2)c(OC)c1 | -6 | x | 54* | 0 | x | u
CCCNC(=O)N1CC2(CCN(C(=O)COC)CC2)c2c(n(C)c3cc(OC)ccc23)[C@@H]1CO | x | x | x | 0 | x | x
Cc1cccc(-c2ccc([C@@H]3[C@H]4CN(C(=O)Cc5ccccn5)CC(=O)N4[C@H]3CO)cc2)c1 | x | 2 | x | 0 | x | x
O=c1cc(CSc2nnc(-c3cccs3)o2)c2c(ccc3ccccc32)o1 | 4 | x | x | x | x | x
COc1cc2ccc(-c3ccc4ccccc4n3)cc2cc1OC | -1 | -1 | 50* | 0 | x | x
COc1cccc(Nc2ncnc3sc(C)cc23)c1 | 0 | 1 | 10 | 0 | 66* | 55
CC(=O)N(C)C[C@H]1Oc2ncc(C#C[C@H](C)O)cc2C(=O)N([C@@H](C)CO)C[C@@H]1C | x | 0 | x | 1 | -1 | x
O=C(C=Cc1ccco1)c1ccco1 | 0 | 56* | 1 | 0 | -2 | 16
COc1ccccc1OCC(=O)N/N=C1\CCc2ccccc21 | -2 | x | x | x | 46* | 50
COC(=O)COc1ccc2c(=O)c(-c3ccccc3)coc2c1 | -1 | -1 | 1 | 0 | 2 | x
Clc1cccc(CSc2ncnc3c2ncn3C2CCCCO2)c1 (stereo not drawn) | 16 | 2 | 8 | 0 | 76* | 75
Nc1nc2ccccc2n1C(=O)c1ccco1 | 3 | x | 37* | 0 | x | 28
Cc1cccc2nc(COc3ccc4ccccc4c3Br)cn12 | -5 | -1 | 0 | 0 | x | 100*
COc1ccc(CCN2CC(C(=O)NCCc3ccccc3C(F)(F)F)CCC2=O)cc1 (stereo not drawn) | -2 | -1 | 9 | 0 | 49* | 46
CC(C)CC(=O)Nc1ccc2c(c1)oc1ccccc12 | x | x | x | x | 62* | 91*
C[C@@H]1CN(C)C(=O)c2cccnc2O[C@@H]1CN(C)C | x | x | x | 0 | x | x
CCOC(=O)C1=C(COC(=O)c2cccc(Br)c2)NC(=O)NC1C (stereo not drawn) | 1 | 3 | -4 | 0 | -4 | -8
Cc1ccc(S(=O)(=O)N(CC(=O)Nc2ccccc2C(=O)O)c2cccc(Cl)c2C)cc1 | 9 | 47* | -2 | 0 | x | 10
COc1cccc(C(=O)Cn2c(Br)nc3c2c(=O)n(C)c(=O)n3C)c1 | -3 | x | 49* | x | 9 | -22
SMILES | NSD2 HMT inh | Casp6 inh | Wnt act | Xi reactivation | esBAF inh | MITF act
CCC1CCCCN1C(=O)c1cc(-c2ccc(Cl)c(Cl)c2)on1 (stereo not drawn) | -5 | -2 | x | x | 24 | 42
CC(C)(C)NC(=O)C(=O)N/N=C/c1cccs1 | 1 | x | 22 | x | 46* | x
COc1cccc(-c2ccc(SCc3ccccn3)nn2)c1 | 0 | -4 | u | 0 | x | 114*
CCC(=O)Nc1sc2c(c1C(N)=O)CCN(Cc1ccccc1)C2 | x | 0 | 39* | 0 | 31 | x
O=C(C[C@H]1C=C[C@H](NS(=O)(=O)c2ccc(F)cc2)[C@@H](CO)O1)NCc1ccccc1F | x | 1 | x | 0 | x | x
O=C(CNC(=O)c1cccs1)c1ccc(Br)cc1 | 3 | -4 | 27 | 0 | 26 | 123*
CCOc1cc(C2Nc3ccccc3C(=O)N2c2ccccc2)c(Br)cc1OCC(=O)O (stereo not drawn) | -4 | x | x | 0 | x | 6
Cc1ccc(NC(=S)NC(=O)C2CCCCC2)c(Br)c1 | -1 | 0 | 10 | 0 | 63* | 70
O=C(CSc1cccs1)Nc1ccc2ccccc2c1 | -3 | x | x | x | 60* | x
COCC(=O)Nc1ccc2c(c1)OC[C@@H](C)N(CCC(F)(F)F)C[C@H](C)[C@H](OC)CN(C)C2=O | x | 1 | x | 0 | -9 | x
Cc1ccc(C(=O)Nc2nc(=O)n(C(=O)C3CC3)s2)cc1 | 0 | 3 | 4 | x | x | 17
O=C(Nc1cccc(O)c1)c1cc(-c2ccccc2Cl)on1 | x | 1 | 2 | 0 | -8 | x
COc1ccc(-c2c(C)nc(N)nc2-c2ccc(OC)cc2O)cc1 | 3 | 3 | 0 | 0 | -1 | -13
COc1ccc(C(=O)c2c[nH]c(C(=O)NCCCn3ccnc3)c2)cc1 | x | 5 | 40* | 0 | 5 | -5
O=C(COc1ccc(Br)cc1)N1CCc2ccccc21 | -3 | -4 | 28 | 0 | x | 99*
COc1ccc2oc(C(=O)CCC(=O)O)c(N)c2c1 | x | 2 | -1 | 1 | -5 | 4
Cc1ccc(NC(=O)CN(C)C(=O)c2cc3c(s2)CCCCC3)cc1 | 1 | 6 | 0 | 0 | -6 | 8
C[C@@H]1CN([C@@H](C)CO)C(=O)Cc2cc(N(C)C)ccc2O[C@@H]1CN(C)Cc1ccccc1 | x | 35* | x | 1 | 6 | x
COc1ccccc1CN1C(=O)CNC1=S | 2 | x | x | x | -1 | 10
CCCc1cc(C(=O)Nc2ccc(F)cc2F)no1 | x | -2 | 18 | 0 | 68* | x
O=C(C[C@@H]1C[C@H]2c3cc(NC(=O)Nc4ccccc4F)ccc3O[C@H]2[C@@H](CO)O1)NCCc1ccccc1 | x | -3 | x | 0 | 7 | x
CC(=O)c1cc2c(cc1NC(=O)c1ccc(Cl)cc1)OCCO2 | 21 | -3 | -2 | 0 | -1 | x
Cc1ccc(C(=O)Nc2ccc3c(c2)CCC3)cc1S(=O)(=O)N1CCOCC1 | -1 | 0 | u | 0 | 62* | 26
Cc1cccc(NC2=C(NCCO)C(=O)c3ccccc3C2=O)c1 | 41 | 92* | 3 | 0 | x | -22
CO[C@@H]1CN(C)C(=O)c2cc(NC(=O)c3ccccc3F)ccc2OC[C@H](C)N(CC2CC2)C[C@@H]1C | x | 2 | x | 0 | 0 | x
CC1CC1C(=O)Nc1nc2ccc(Cl)cc2s1 (stereo not drawn) | x | -1 | 54* | 0 | x | 5

Bioassay records from PubChem.
